Activity calls are given as the source filed them. The rule behind the calls is not given here.
Legend:
[1] = Cmax in male CD1 mouse at 3 mg/kg, IV measured upto 24 hrs by LC-MS/MS-39 analysis; format: ADME, organism-based; settings: in vivo
Procedure, shortened: (§1)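 Three male CD1 mice given a single 3 mg/kg intravenous dose. Plasma prepared on ice by centrifugation (2000 g, 5 min, 4 °C) within 15 min, held at about −70 °C. Acetonitrile precipitation, then LC-MS/MS quantitation. Mean ± SD, n=3.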

[2] = biological target: T1, von Hippel-Lindau disease tumor suppressor/Cyclin-dependent kinase 7 (Homo sapiens) (UniProt P50613+P40337); assay: PROTAC activity at CDK7/VHL in human A549 cells assessed as degradation of CDK7 measured at 0.1 to 5 uM measured after 6 hrs incubation by immunoblot analysis; format: cell-based; settings: dose 0.1-5 µM
[3] = biological target: T1, von Hippel-Lindau disease tumor suppressor/Cyclin-dependent kinase 7 (Homo sapiens); assay: PROTAC activity at CDK7/VHL in human Jurkat cells assessed as degradation of CDK7 in presence of 1 uM MLN-4924 at 0.1 uM measured after 6 hrs incubation by immunoblot analysis; format: cell-based
Procedure, shortened: (§2)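 Jurkat cells pretreated 2 h with MG132, MLN-4924, YKL-5–167 or a VHL ligand, then given degrader for 6 h. CDK7 immunoblotted: RIPA lysis, SDS-PAGE, anti-CDK7 1:1000, IRDye secondaries.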

[4] = AUClast in male CD1 mouse at 3 mg/kg, IV measured upto 24 hrs by LC-MS/MS-39 analysis; format: ADME, organism-based; settings: in vivo; procedure, shortened: as §1
[5] = biological target: T1, von Hippel-Lindau disease tumor suppressor/Cyclin-dependent kinase 7 (Homo sapiens); assay: PROTAC activity at CDK7/VHL in human MOLT-4 cells assessed as degradation of CDK7 at 0.1 to 5 uM measured after 6 hrs incubation by immunoblot analysis; format: cell-based; settings: dose 0.1-5 µM
[6] = Cmax in male CD1 mouse at 10 mg/kg, IP measured upto 24 hrs by LC-MS/MS-39 analysis; format: ADME, organism-based; settings: in vivo
Procedure, shortened: (§3)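 Male CD1 mice, n=3, one 10 mg/kg intraperitoneal dose. Blood sampled at 0, 0.25, 0.5, 1, 2, 4, 6, 8 and 24 h. Kept on wet ice and spun to plasma (2000 g, 5 min, 4 °C) within 15 min, stored at about −70 °C. Protein precipitation with acetonitrile, then LC-MS/MS. Values are mean ± SD of three mice.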

[7] = biological target: T1, von Hippel-Lindau disease tumor suppressor/Cyclin-dependent kinase 7 (Homo sapiens); assay: PROTAC activity at CDK7/VHL in human Jurkat cells assessed as degradation of MAT1 measured at 0.1 to 5 uM after 6 hrs incubation by Western blotting analysis; format: cell-based; settings: dose 0.1-5 µM
Procedure, shortened: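 Jurkat and OVCAR3 cells treated 6 h across a concentration series. Blots probed for CDK7, MAT1 (1:1000) and Cyclin H (1:1000) overnight at 4 °C, with β-actin control and IRDye secondaries.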

[8] = tested on: Jurkat; assay: Antiproliferative activity against human Jurkat cells assessed as cell viability measured after 72 hrs by CellTiter-Glo assay; format: functional, cell-based
Procedure, shortened: (§4)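 Cells grown in RPMI 1640 with 10% heat-inactivated FBS and penicillin/streptomycin at 37 °C, 5% CO2, mycoplasma-negative. Seeded at 10^4/ml. Compounds dispensed digitally from 10 mM or 1 mM DMSO stocks, DMSO equalized, triplicate wells. After 72 h, CellTiter-Glo added for 10–15 min at room temperature and luminescence read.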

[9] = tested on: OVCAR-3; assay: Antiproliferative activity against human OVCAR-3 cells assessed as cell viability measured after 72 hrs by CellTiter-Glo assay; format: functional, cell-based; settings: OVCAR-3, 72 h; procedure, shortened: as §4
[10] = tested on: Jurkat; assay: Potency index, ratio of YKL-5-167 IC50 to test compound IC50 for antiproliferative activity against human Jurkat cells assessed as cell viability measured after 72 hrs by CellTiter-Glo assay; format: functional
[11] = biological target: Cyclin-dependent kinase 7 (Homo sapiens) (UniProt P50613); assay: Induction of degradation of CDK7 in human […]-knockout Jurkat cells at 0.01 to 1 uM measured after 6 hrs incubation by immunoblot analysis; format: cell-based; settings: dose 0.01-1 µM
Procedure, shortened: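 Parental and VHL-knockout Jurkat cells treated with degrader for 6 h, then CDK7 western blot (RIPA lysis, 4–20% SDS-PAGE, β-actin control, infrared detection).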

[12] = Tmax in male CD1 mouse at 3 mg/kg, IV measured upto 24 hrs by LC-MS/MS-39 analysis; format: ADME, organism-based; settings: in vivo; procedure, shortened: as §1
[13] = Observed clearance in male CD1 mouse at 10 mg/kg, IP measured upto 24 hrs by LC-MS/MS-39 analysis; format: ADME, organism-based; settings: in vivo; procedure, shortened: as §3
[14] = biological target: von Hippel-Lindau disease tumor suppressor/Cyclin-dependent kinase 9 (Homo sapiens) (UniProt P50750+P40337); assay: PROTAC activity at CDK9/VHL in human Jurkat cells assessed as degradation of CDK7 measured at 10 to 500 nM after 6 hrs incubation by Western blotting analysis; format: cell-based; settings: dose 10-500 nM
[15] = biological target: T1, von Hippel-Lindau disease tumor suppressor/Cyclin-dependent kinase 7 (Homo sapiens); assay: PROTAC activity at CDK7/VHL in human Jurkat cells assessed as degradation of CDK7 in presence of 0.5 uM MG132 at 0.1 uM measured after 6 hrs incubation by immunoblot analysis; format: cell-based; procedure, shortened: as §2
[16] = Observed clearance in male CD1 mouse at 3 mg/kg, IV measured upto 24 hrs by LC-MS/MS-39 analysis; format: ADME, organism-based; settings: in vivo; procedure, shortened: as §1
[17] = biological target: von Hippel-Lindau disease tumor suppressor/Cyclin-dependent kinase 1 (Homo sapiens) (UniProt P06493+P40337); assay: PROTAC activity at CDK1/VHL in human Jurkat cells assessed as degradation of CDK7 measured at 10 to 500 nM after 6 hrs incubation by Western blotting analysis; format: cell-based; settings: dose 10-500 nM
[18] = biological target: von Hippel-Lindau disease tumor suppressor/Cyclin-dependent kinase 6 (Homo sapiens) (UniProt Q00534+P40337); assay: PROTAC activity at CDK6/VHL in human Jurkat cells assessed as degradation of CDK7 measured at 10 to 500 nM after 6 hrs incubation by Western blotting analysis; format: cell-based; settings: dose 10-500 nM
[19] = Half life in male CD1 mouse at 3 mg/kg, IV measured upto 24 hrs by LC-MS/MS-39 analysis; format: ADME, organism-based; settings: in vivo; procedure, shortened: as §1
[20] = biological target: von Hippel-Lindau disease tumor suppressor/LON peptidase N-terminal domain and RING finger protein 2 (Homo sapiens) (UniProt P40337+Q1L5Z9); assay: PROTAC activity at LONRF2/VHL in human Jurkat cells assessed as degradation of LONRF2 measured at 0.1 to 5 uM after 6 hrs incubation by Western blotting analysis; format: cell-based; settings: dose 0.1-5 µM
[21] = biological target: T1, von Hippel-Lindau disease tumor suppressor/Cyclin-dependent kinase 7 (Homo sapiens); assay: PROTAC activity at CDK7/VHL in human Jurkat cells assessed as degradation of CDK7 in presence of 10 uM YKL-5-167 at 0.1 uM measured after 6 hrs incubation by immunoblot analysis; format: cell-based; procedure, shortened: as §2

T1 sequence (P40337 whole entry, looked up): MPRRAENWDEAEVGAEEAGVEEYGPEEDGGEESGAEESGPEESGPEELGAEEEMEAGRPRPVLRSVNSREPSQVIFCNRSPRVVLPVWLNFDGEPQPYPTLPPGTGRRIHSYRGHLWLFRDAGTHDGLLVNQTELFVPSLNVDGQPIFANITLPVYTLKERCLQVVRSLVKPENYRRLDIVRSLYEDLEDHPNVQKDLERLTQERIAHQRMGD
T1 sequence (P50613 whole entry, looked up): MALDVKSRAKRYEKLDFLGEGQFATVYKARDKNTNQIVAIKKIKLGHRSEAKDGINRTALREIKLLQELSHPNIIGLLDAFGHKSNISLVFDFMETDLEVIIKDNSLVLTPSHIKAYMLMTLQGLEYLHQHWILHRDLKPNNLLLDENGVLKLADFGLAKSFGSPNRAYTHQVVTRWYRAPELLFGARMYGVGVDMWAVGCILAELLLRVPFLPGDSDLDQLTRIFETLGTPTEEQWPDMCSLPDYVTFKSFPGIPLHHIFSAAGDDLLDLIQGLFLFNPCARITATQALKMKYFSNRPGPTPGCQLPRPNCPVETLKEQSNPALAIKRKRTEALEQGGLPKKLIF
von Hippel-Lindau disease tumor suppressor/Cyclin-dependent kinase 1 (Homo sapiens), sequence (P06493 whole entry, looked up): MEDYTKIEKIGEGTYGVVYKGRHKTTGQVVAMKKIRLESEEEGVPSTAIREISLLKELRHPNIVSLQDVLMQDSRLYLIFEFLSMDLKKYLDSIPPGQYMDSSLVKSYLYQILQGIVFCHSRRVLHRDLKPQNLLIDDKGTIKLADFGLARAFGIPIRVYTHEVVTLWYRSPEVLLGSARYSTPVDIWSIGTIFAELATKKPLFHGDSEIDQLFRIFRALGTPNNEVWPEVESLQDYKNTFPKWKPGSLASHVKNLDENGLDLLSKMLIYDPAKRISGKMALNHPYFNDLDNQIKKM
von Hippel-Lindau disease tumor suppressor/Cyclin-dependent kinase 1 (Homo sapiens), sequence (P40337 whole entry, looked up): as the sequence (P40337 whole entry, looked up) above
Cyclin-dependent kinase 7 (Homo sapiens), sequence (P50613 whole entry): as the sequence (P50613 whole entry, looked up) above
von Hippel-Lindau disease tumor suppressor/Cyclin-dependent kinase 9 (Homo sapiens), sequence (P40337 whole entry, looked up): as the sequence (P40337 whole entry, looked up) above
von Hippel-Lindau disease tumor suppressor/Cyclin-dependent kinase 9 (Homo sapiens), sequence (P50750 whole entry, looked up): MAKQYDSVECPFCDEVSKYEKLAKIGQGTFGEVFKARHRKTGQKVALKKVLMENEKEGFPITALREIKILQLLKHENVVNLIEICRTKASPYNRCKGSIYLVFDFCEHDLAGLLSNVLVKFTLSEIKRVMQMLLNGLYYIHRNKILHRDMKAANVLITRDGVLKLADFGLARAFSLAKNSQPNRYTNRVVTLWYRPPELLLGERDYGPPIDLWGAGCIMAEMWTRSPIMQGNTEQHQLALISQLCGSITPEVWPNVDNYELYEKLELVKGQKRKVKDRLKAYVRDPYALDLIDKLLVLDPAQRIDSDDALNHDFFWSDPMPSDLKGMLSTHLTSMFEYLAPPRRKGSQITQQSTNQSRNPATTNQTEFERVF
von Hippel-Lindau disease tumor suppressor/LON peptidase N-terminal domain and RING finger protein 2 (Homo sapiens), sequence (P40337 whole entry, looked up, the tested form may be a part): as the sequence (P40337 whole entry, looked up) above
von Hippel-Lindau disease tumor suppressor/LON peptidase N-terminal domain and RING finger protein 2 (Homo sapiens), sequence (Q1L5Z9 whole entry, looked up, the tested form may be a part): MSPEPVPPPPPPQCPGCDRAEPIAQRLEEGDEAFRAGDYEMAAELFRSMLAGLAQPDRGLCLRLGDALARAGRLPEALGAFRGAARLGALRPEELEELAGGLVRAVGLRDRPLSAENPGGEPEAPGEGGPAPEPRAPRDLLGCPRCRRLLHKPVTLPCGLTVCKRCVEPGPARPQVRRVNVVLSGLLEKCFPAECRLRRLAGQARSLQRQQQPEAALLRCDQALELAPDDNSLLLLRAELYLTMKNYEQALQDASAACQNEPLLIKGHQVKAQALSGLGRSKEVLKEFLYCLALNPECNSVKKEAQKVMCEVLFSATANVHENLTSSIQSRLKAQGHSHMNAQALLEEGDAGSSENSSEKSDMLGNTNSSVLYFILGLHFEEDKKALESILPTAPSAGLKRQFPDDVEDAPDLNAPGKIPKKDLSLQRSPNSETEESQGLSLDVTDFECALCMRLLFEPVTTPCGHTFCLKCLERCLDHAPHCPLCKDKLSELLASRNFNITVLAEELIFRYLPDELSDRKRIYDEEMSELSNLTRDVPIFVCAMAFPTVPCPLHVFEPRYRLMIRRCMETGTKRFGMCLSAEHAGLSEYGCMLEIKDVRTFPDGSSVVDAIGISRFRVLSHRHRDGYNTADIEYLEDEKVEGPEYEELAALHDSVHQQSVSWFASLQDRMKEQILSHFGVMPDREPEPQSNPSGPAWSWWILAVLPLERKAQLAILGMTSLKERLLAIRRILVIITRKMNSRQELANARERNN
von Hippel-Lindau disease tumor suppressor/Cyclin-dependent kinase 6 (Homo sapiens), sequence (P40337 whole entry, looked up): as the sequence (P40337 whole entry, looked up) above
von Hippel-Lindau disease tumor suppressor/Cyclin-dependent kinase 6 (Homo sapiens), sequence (Q00534 whole entry, looked up): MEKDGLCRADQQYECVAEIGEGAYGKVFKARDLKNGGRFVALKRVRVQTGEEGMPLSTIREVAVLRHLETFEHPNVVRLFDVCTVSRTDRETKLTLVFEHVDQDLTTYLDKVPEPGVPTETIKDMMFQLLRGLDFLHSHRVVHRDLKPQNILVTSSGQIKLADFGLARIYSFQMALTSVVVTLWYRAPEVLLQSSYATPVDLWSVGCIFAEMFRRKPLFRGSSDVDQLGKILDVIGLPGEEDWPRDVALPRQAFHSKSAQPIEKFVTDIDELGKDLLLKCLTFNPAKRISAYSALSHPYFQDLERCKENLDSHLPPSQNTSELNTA

Cc1ncsc1-c1ccc([C@H](C)NC(=O)[C@@H]2C[C@@H](O)CN2C(=O)[C@@H](NC(=O)CCCC#Cc2ccc(C(=O)Nc3n[nH]c4c3CN(C(=O)N[C@H](CN(C)C)c3ccccc3)C4(C)C)cc2)C(C)(C)C)cc1
Cmax [1]: 17.1 µM | Activity [2]: Dose-Dependent Effect | Activity [3]: inactive | AUClast [4]: 6.12 µM·h | Activity [5]: Dose-Dependent Effect | Cmax [6]: 3.39 µM | Activity [7]: Active | IC50 [8]: 160 nM | IC50 [9]: 780 nM | Ratio [10]: 7 | Activity [11]: inactive | Tmax [12]: 4.98 min | CL/F [13]: 8.7 mL/min/kg | Activity [14]: inactive | Activity [15]: inactive | clearance [16]: 8.3 mL/min/kg | Activity [17]: inactive | Activity [18]: inactive | t1/2 [19]: 226 min | Activity [20]: inactive | Activity [21]: inactive

— ChEMBL document CHEMBL5608193, “Discovery of bivalent small molecule degraders of cyclin-dependent kinase 7 (CDK7)” (Eur J Med Chem, 2024)
